The subject of assay [1] is MCF7. The experiment in a line: Cell cycle arrest in human MCF7 cells assessed as […] phase accumulation at 2 times GI50 after 24 hrs by flow cytometry. Type of assay: functional. For orientation: A flow cytometer gives signals particle by particle.
The test system of assay [2] is MCF7. The experiment in a line: Cell cycle arrest in human MCF7 cells assessed as S phase accumulation at 2 times GI50 after 24 hrs by flow cytometry. Type of assay: functional.
Assay [3] concerns M21. The experiment in a line: Inhibition of nuclear translocation of thioredoxin 1 in human M21 cells at 50 uM after 18 hrs by immunocytochemistry. The class given is functional, cell-based. Summed up: (§1)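 M21 cells seeded on fibronectin-coated coverslips, held 18 h at 37 °C, then treated with compounds (5–50 µM; reference agents 0.1–40 µM) or 0.1% DMSO. Fixed in 3.7% formaldehyde, permeabilized with 0.1% saponin, and blocked in 3% BSA. Stained 1 h at 37 °C with anti-thioredoxin-1 monoclonal (1/200), then with Alexa-488 anti-mouse IgG plus DAPI for nuclei.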

Assay [4] has as its system MCF7. The assay can be described thus: Cell cycle arrest in human MCF7 cells assessed as G2/M phase accumulation at 2 times GI50 after 24 hrs by flow cytometry. Type of assay: functional.
Assay [5] deals with M21. The assay can be described thus: Inhibition of nuclear translocation of thioredoxin 1 in human M21 cells at 25 uM after 18 hrs by immunocytochemistry. The class given is functional, cell-based. Summed up:
as §1

Assay [6] deals with MCF7. The experiment in a line: Cell cycle arrest in human MCF7 cells assessed as S phase accumulation at 2 times GI50 after 24 hrs by flow cytometry.
Assay [7] concerns HT-29. The experiment in a line: Growth inhibition of human HT29 cells after 48 hrs by sulforhodamine B assay. Type of assay: functional. The conditions noted are these: HT-29, 48 h. Summed up: (§2)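 NCI-style sulforhodamine B assay. HT-29 (5×10³), M21 or MCF-7 (3.5×10³) cells were grown 24 h, then given DMSO-solubilized drug at 100 to 0.7 µM final (DMSO <0.5%) for 48 h. Fixed in cold 10% TCA, stained with 0.1% SRB, read at 585 nm after subtracting a day-0 plate. Inhibition is relative to DMSO controls; GI50 from at least triplicate runs.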

Assay [8] has as its system M21. The assay can be described thus: Growth inhibition of human M21 cells after 48 hrs by sulforhodamine B assay. The class given is functional. Conditions: M21, 48 h. Summed up:
as §2

The test system of assay [9] is MCF7. The assay can be described thus: Cell cycle arrest in human MCF7 cells assessed as G2/M phase accumulation at 2 times GI50 after 24 hrs by flow cytometry.
Assay [10] deals with MCF7. The assay can be described thus: Growth inhibition of human MCF7 cells after 48 hrs by sulforhodamine B assay. The class given is functional. Conditions: MCF7, 48 h. A digest of the protocol:
as §2

The subject of assay [11] is MCF7. The assay can be described thus: Cell cycle arrest in human MCF7 cells assessed as G0/G1 phase accumulation at 2 times GI50 after 24 hrs by flow cytometry.
Assay [12] has as its system M21. The experiment in a line: Inhibition of nuclear translocation of thioredoxin 1 in human M21 cells at 5 uM after 18 hrs by immunocytochemistry. Type of assay: functional, cell-based. Summed up:
as §1

The source made the active and inactive calls. The rule behind the calls is not given here.

Turning to `O=C(NCCCl)Nc1cccc(OC2CCCCC2)c1`, the Activity is on record as 59% in assay [1], 33% in [2] and 8% in assay [4]. Moreover, in assay [3], the result was Active.
On to `O=C(NCCCl)Nc1ccc2c(c1)CCC2`, for which, in assay [5], the result was Active.
One may read the GI50 as the concentration that inhibits growth by half. Regarding `c1cc(NC2=NCCO2)cc(OC2CCCCC2)c1`, the Activity in [6] is 19%; in [9], 38%; in assay [11], 43%. In addition, the GI50 was 4.4 µM in [7], 12 µM in assay [8] and 15.9 µM in [10]. Besides, the result in [3] and in assay [5] was Active.
Consider `O=C(NCCCl)Nc1ccc(OC2CCCCCC2)cc1`, for which the Activity in [1] came out at 75%; in assay [2] it was 19%; in [4], 6%. Besides, the result in assay [3] was Active.
On to `O=C(NCCCl)Nc1ccc(OC2CCCC2)cc1`, for which the values for the Activity in [1], in assay [2] and in assay [4] were 72%, 19% and 9%, respectively. Also, the result in assay [3] was Active.
For the molecule `c1cc2c(cc1NC1=NCCO1)CCC2`, the result in [3] and in assay [5] was Active.
Take `O=C(NCCCl)Nc1cccc(OC2CCCC2)c1`: the Activity in [1] is recorded as 64%; in [2] it was 24%; in [4], 12%. Further, the outcome in [3] was Active.
As to `c1ccc(-c2ccc(NC3=NCCO3)cc2)cc1`, the GI50 in assay [7] amounted to 5.8 µM; in assay [8], 8.8 µM; in assay [10], 10.6 µM. In addition, the result in [3] and in assay [5] was Active.
For the molecule `O=C(CCl)NC(=O)Nc1ccc(OC2CCCC2)cc1`, the Activity was determined as 33% in [6], 9% in assay [9] and 58% in assay [11]. In assay [12], the result was Active. The results for the GI50 in assay [7], in assay [8] and in assay [10] were 3.1 µM, 2.9 µM and 3.9 µM, respectively.
In the case of `c1ccc(Oc2cccc(NC3=NCCO3)c2)cc1`, the GI50 came out at 5.5 µM in assay [7], 9.6 µM in assay [8] and 12.2 µM in assay [10]. In addition, the outcome in assay [3] and in assay [5] was inactive.
Take `O=C(NCCCl)Nc1cccc(OC2CCCCCC2)c1`: the Activity in [1] amounted to 72%; in assay [2], 22%; in assay [4] it was 6%. In addition, the result in assay [3] was Active.
Regarding `O=C(CCl)NC(=O)Nc1cccc(OC2CCCCCC2)c1`, the values for the Activity in assay [6], in [9] and in assay [11] were 31%, 11% and 58%, respectively. The result in assay [12] was Active. For the same molecule, the GI50 came out at 6.9 µM in [7], 4.2 µM in assay [8] and 7.2 µM in assay [10].
For the molecule `c1cc(NC2=NCCO2)cc(OC2CCCCCC2)c1`, the Activity in assay [6] was found to be 28%; in [9] it was 24%; in [11] it was 48%. Besides, the values for the GI50 in assay [7], in assay [8] and in assay [10] were 6.9 µM, 14.4 µM and 14.8 µM, respectively. Besides, the result in [3] and in [5] was Active.
In the case of `O=C(NCCCl)Nc1ccc(-c2ccccc2)cc1`, the GI50 in assay [7] was 8.3 µM; in assay [8] it was 14.5 µM; in assay [10], 42 µM. In addition, the outcome in assay [3] and in assay [5] was Active.
Regarding `O=C(CCl)NC(=O)Nc1cccc(OC2CCCC2)c1`, the values for the Activity in assay [6], in assay [9] and in [11] were 34%, 13% and 53%, respectively. In addition, the result in [12] was Active. The values for the GI50 in assay [7], in assay [8] and in [10] were 3.1 µM, 3.5 µM and 6.2 µM, respectively.
With `c1ccc(COc2ccc(NC3=NCCO3)cc2)cc1`, the figures for the GI50 in [7], in assay [8] and in assay [10] were 10.3 µM, 15.9 µM and 11.1 µM, respectively. The result in assay [3] and in [5] was Active.

The values above are taken from ChEMBL document CHEMBL1155784, “Aromatic 2-chloroethyl urea derivatives and bioisosteres. Part 2: Cytocidal activity and effects on the nuclear translocation of thioredoxin-1, and the cell cycle progression” (2008).
